From ChEMBL document CHEMBL1152819, “Evaluation of hexadecyloxypropyl-9-R-[2-(Phosphonomethoxy)propyl]- adenine, CMX157, as a potential treatment for human immunodeficiency virus type 1 and hepatitis B virus infections” (Antimicrob Agents Chemother, 2007)
pEC50: −log10 of the molar value.

Assays:
[1] = tested on: Human immunodeficiency virus 1; test: Antiviral activity against HIV1 LAI in human MT2 cells assessed as inhibition of p24 antigen production by ELISA; assay type: functional, organism-based; conditions: Human immunodeficiency virus 1, LAI
In short: (§1)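 MT-2 cells in RPMI 1640 with 10% FBS and 10 mM HEPES, infected with HIV-1 LAI at MOI 0.001 TCID50/cell. Incubated with threefold serial dilutions, three wells per dilution. EC50 taken as the concentration inhibiting p24 antigen production by 50%.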

[2] = tested on: Human immunodeficiency virus 1; test: Antiviral activity against HIV1 in human MT2 cells; assay type: functional, organism-based; in short: as §1

Row | pEC50 [1] | pEC50 [2] | SMILES
1 | 8.15 |  | CCCCCCCCCCCCCCCCOCCCOP(=O)(O)CO[C@H](CO)Cn1cnc2c(N)ncnc21
2 |  | 10.70 | CCCCCCCCCCCCCCCCOCCCOP(=O)(O)COCCn1cnc2c(N)nc(N)nc21
